ChEMBL document CHEMBL1126673, “6-[(aminoalkyl)amino]-substituted 7H-benzo[e]perimidin-7-ones as novel antineoplastic agents. Synthesis and biological evaluation” (J Med Chem, 1993)

Legend:
L1210 = test: Concentration of compound required to inhibit the cellular protein biosynthesis by 50%; format: functional, cell-based; details: Mus musculus
Outline: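 Murine L1210 leukemia cells grown in RPMI 1640 with 5% fetal calf serum, penicillin/streptomycin, 37 °C, 5% CO2, passaged every 2–3 days. Log-phase cells seeded at final 0.05×10^6 cells/mL and exposed 48 h. Growth inhibition read as cellular protein content; EC50 = concentration giving 50% inhibition. At least four runs, mean ± SEM.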

Equus caballus = species on record: Equus caballus; test: (§1) Concentration of substrate at which the amount of total cytochrome c reduction is decreased by 10%; format: functional
Outline: (§2)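 NADH dehydrogenase substrate assay: decrease in enzymatic cytochrome c reduction at low NADH. Mixture of […], 0–200 μM compound, 10 μM NADH, 0.125 units/mL NADH dehydrogenase, 50 μg/mL SOD, 0.50 M HEPES pH 7.4. IC10 = substrate concentration reducing total cytochrome c reduction by 10%.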

[1] = (§3) Activity of NADH dehydrogenase was determined; format: functional
Outline: (§4)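 Enzymatic NADH oxidation stimulated by compound: reaction with 100 μM test compound, 100 μM NADH, NADH dehydrogenase at the stated activity, in 0.05 M HEPES pH 7.4.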

P388 [2] = test: (§5) Ratio of medium survival time of the treated to the control mice at the dose of 100 (mg/kg); format: functional, Mus musculus
P388 [3] = test: Ratio of medium survival time of the treated to the control mice at the dose of 50 (mg/kg); format: functional, Mus musculus
[4] = Ratio of toxic deaths/survivors 7 days after the day 5 injection as a measure of drug toxicity at the dose of 100 (mg/kg); format: organism-based; details: in vivo, 168 h
Outline: (§6)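 P388 leukemia model in (BALB/c × DBA/2) F1 mice, 10^6 cells ip on day 0. Toxicity was scored as toxic deaths/survivors 7 days after the day-5 injection.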

[5] = NADH oxidation by the compound was determined; format: functional; outline: as §4
[6] = Ratio of toxic deaths/survivors 7 days after the day 5 injection as a measure of drug toxicity at the dose of 50 (mg/kg); format: organism-based; details: in vivo, 168 h; outline: as §6
P388 [7] = test: ratio of medium survival time of the treated to the control mice at the dose of 25 (mg/kg); format: functional, Mus musculus
[8] = Ratio of toxic deaths/survivors 7 days after the day 5 injection as a measure of drug toxicity at the dose of 25 (mg/kg); format: organism-based; details: in vivo, 168 h; outline: as §6
Mus musculus [9] = test: as §5; format: functional
[10] = Ratio of toxic deaths/survivors 7 days after the day 5 injection as a measure of drug toxicity at the dose of 200 (mg/kg); format: organism-based; details: in vivo, 168 h; outline: as §6
Mus musculus [11] = test: Ratio of medium survival time of the treated to the control mice at the dose of 200 (mg/kg); format: functional
P388 [12] = test: ratio of medium survival time of the treated to the control mice at the dose of 50 (mg/kg); format: functional, Mus musculus
[13] = molecular target: NADH-ubiquinone oxidoreductase chain 4 (Homo sapiens) (UniProt P03905); test: as §3; format: functional; outline: as §4
Chain of NADH-ubiquinone oxidoreductase chain 4 (Homo sapiens) (P03905 whole entry, looked up): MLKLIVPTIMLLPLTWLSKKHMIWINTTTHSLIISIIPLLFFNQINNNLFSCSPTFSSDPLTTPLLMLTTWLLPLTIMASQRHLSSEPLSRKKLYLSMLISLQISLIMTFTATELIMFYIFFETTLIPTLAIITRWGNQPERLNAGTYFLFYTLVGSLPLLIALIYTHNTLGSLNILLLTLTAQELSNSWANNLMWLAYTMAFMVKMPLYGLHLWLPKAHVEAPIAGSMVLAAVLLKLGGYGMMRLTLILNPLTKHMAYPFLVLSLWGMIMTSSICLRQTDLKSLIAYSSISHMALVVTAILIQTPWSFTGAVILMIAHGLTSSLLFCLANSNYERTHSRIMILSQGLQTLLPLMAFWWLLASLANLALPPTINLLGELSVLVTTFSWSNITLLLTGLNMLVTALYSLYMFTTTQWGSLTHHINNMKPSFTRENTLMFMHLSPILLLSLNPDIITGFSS

[14] = molecular target: NADH-ubiquinone oxidoreductase chain 4 (Homo sapiens) (UniProt P03905); test: as §1; format: functional; outline: as §2
[15] = Ratio of toxic deaths/survivors 7 days after the day 5 injection as a measure of drug toxicity; details: 168 h; outline: as §6
P388 [16] = test: ratio of medium survival time of the treated to the control mice at the dose of 12.50 (mg/kg); format: functional, Mus musculus
P388 [17] = test: ratio of medium survival time of the treated to the control mice at the dose of 3.12 (mg/kg); format: functional, Mus musculus
P388 [18] = test: ratio of medium survival time of the treated to the control mice at the dose of 6.25 (mg/kg); format: functional, Mus musculus
[19] = Ratio of toxic deaths/survivors 7 days after the day 5 injection as a measure of drug toxicity at the dose of 12.50 (mg/kg); format: functional; outline: as §6
[20] = Ratio of toxic deaths/survivors 7 days after the day 5 injection as a measure of drug toxicity at the dose of 6.25 (mg/kg); format: functional; outline: as §6
[21] = Ratio of toxic deaths/survivors 7 days after the day 5 injection as a measure of drug toxicity at the dose of 3.12 (mg/kg); format: functional; outline: as §6

Question: For `NCCCNc1ccc2ncnc3c2c1C(=O)c1ccccc1-3`, which EC50 (L1210) is on record?
Answer: The EC50 was 546 nM.

Question: What about the IC10 (Equus caballus) of the same compound?
Answer: The IC10 was greater than 300000 nM.

Question: What about the Activity [1] of the same compound?
Answer: The Activity was 0.75 U/mL.

Question: What about the T/C (P388 [2]) of the same compound?
Answer: Its T/C is 127%.

Question: What about the T/C (P388 [3]) of the same compound?
Answer: The T/C was 127%.

Question: And the ToxD/Surv [4]?
Answer: Its ToxD/Surv is 4.

Question: What about the Activity [5] of the same compound?
Answer: The Activity was 4.7 µM/min.

Question: And the ToxD/Surv [6]?
Answer: Its ToxD/Surv is 7.

Question: With `CNCCNc1ccc2ncnc3c2c1C(=O)c1ccccc1-3` as the compound, how does the EC50 (L1210) read?
Answer: Its EC50 is 268 nM.

Question: What about the IC10 (Equus caballus) of the same compound?
Answer: The IC10 was greater than 300000 nM.

Question: What about the Activity [1] of the same compound?
Answer: Its Activity is 0.75 U/mL.

Question: What about the T/C (P388 [2]) of the same compound?
Answer: Its T/C is 164%.

Question: And the T/C (P388 [3])?
Answer: The T/C was 146%.

Question: And the ToxD/Surv [4]?
Answer: Its ToxD/Surv is 6.

Question: And the Activity [5]?
Answer: Its Activity is 7.6 µM/min.

Question: What about the ToxD/Surv [6] of the same compound?
Answer: Its ToxD/Surv is 6.

Question: What does the source list for `CCN(CC)CCNc1ccc2ncnc3c2c1C(=O)c1ccccc1-3`?
Answer: EC50 (L1210): 460 nM; IC10 (Equus caballus): > 300000 nM; Activity [1]: 0.75 U/mL; T/C (P388 [2]): 180%; T/C (P388 [3]): 140%; ToxD/Surv [4]: 7; Activity [5]: 7 µM/min; ToxD/Surv [6]: 5

Question: Which results are given for `NCCNc1ccc2ncnc3c2c1C(=O)c1ccccc1-3`?
Answer: EC50 (L1210): 379 nM; IC10 (Equus caballus): > 300000 nM; Activity [1]: 0.75 U/mL; T/C (P388 [3]): 150%; T/C (P388 [7]): 140%; Activity [5]: 4.5 µM/min; ToxD/Surv [8]: 7; ToxD/Surv [6]: 7

Question: Which EC50 (L1210) does the source give for `Nc1ccc2ncnc3c2c1C(=O)c1ccccc1-3` here?
Answer: Its EC50 is 945 nM.

Question: And the T/C (Mus musculus [9])?
Answer: The T/C was 100%.

Question: What about the ToxD/Surv [4] of the same compound?
Answer: Its ToxD/Surv is 0.

Question: What about the ToxD/Surv [10] of the same compound?
Answer: Its ToxD/Surv is 0.

Question: And the T/C (Mus musculus [11])?
Answer: Its T/C is 100%.

Question: With `CN(C)CCNc1ccc2ncnc3c2c1C(=O)c1ccccc1-3` as the compound, how does the EC50 (L1210) read?
Answer: The EC50 was 203 nM.

Question: And the IC10 (Equus caballus)?
Answer: The IC10 was greater than 300000 nM.

Question: What about the Activity [1] of the same compound?
Answer: Its Activity is 0.75 U/mL.

Question: And the T/C (P388 [2])?
Answer: Its T/C is 209%.

Question: What about the T/C (P388 [12]) of the same compound?
Answer: The T/C was 155%.

Question: And the ToxD/Surv [4]?
Answer: Its ToxD/Surv is 6.

Question: And the Activity [5]?
Answer: Its Activity is 6.5 µM/min.

Question: And the ToxD/Surv [6]?
Answer: Its ToxD/Surv is 6.

Question: With `COc1cccc2c1C(=O)c1c(O)c3c(c(O)c1C2=O)C[C@@](O)(C(=O)CO)C[C@@H]3O[C@H]1C[C@H](N)[C@H](O)[C@H](C)O1` as the compound, how does the Activity [13] read?
Answer: The Activity was 0.15 units ml-1.

Question: And the Oxidation [5]?
Answer: Its Oxidation is 30.1 µM/min.

Question: With `COc1cccc2c1C(=O)c1c(O)c3c(c(O)c1C2=O)C[C@@](O)(C(C)=O)C[C@@H]3O[C@H]1C[C@H](N)[C@H](O)[C@H](C)O1` as the compound, how does the IC10 ([14]; Equus caballus) read?
Answer: The IC10 was 2000 nM.

Question: What about the Activity [13] of the same compound?
Answer: The Activity was 0.15 units ml-1.

Question: And the Oxidation [5]?
Answer: The Oxidation was 33 µM/min.

Question: Which results are given for `O=C1c2ccccc2-c2ncnc3ccc(NCCNCCO)c1c23`?
Answer: EC50 (L1210): 296 nM; IC10 ([14]; Equus caballus): > 300000 nM; Activity [1]: 0.75 U/mL; T/C (P388 [2]): 255%; T/C (P388 [3]): 173%; Activity [5]: 7.4 µM/min; ToxD/Surv [15]: 7

Question: Which results are given for `O=C1c2ccccc2C(=O)c2c(NCCNCCO)ccc(NCCNCCO)c21` [AMETANTRONE]?
Answer: EC50 (L1210): 275 nM; IC10 [14]: 114000 nM; Activity [13]: 0.75 units ml-1; T/C (P388 [16]): 300%; T/C (P388 [17]): 190%; T/C (P388 [18]): 210%; ToxD/Surv [19]: 6; Oxidation [5]: 8.8 µM/min; ToxD/Surv [20]: 6; ToxD/Surv [21]: 6
